Consider 16 compounds from PubChem BioAssay.

Experiment [1] in a line: reducers of endogenous Her2 protein level, primary screen, SKBR3 breast tumor cells, AlphaScreen, ATP viability (AID 461;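 active means Her2 level under about 52% in both replicate screens, with viability over 70% of control, limit read from the data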;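 on Her2 level: lower value means less Her2 protein in the cells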;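 on viability: percent of carrier control wells set as 100% viability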). Conditions: 18-24 h, measured here: SKBR3 viability, ATP luminescence, at 10 µM.
Experiment [2] addresses Receptor tyrosine-protein kinase erbB-2 (Homo sapiens) (UniProt P04626). Described as above. Conditions: 18-24 h, at 10 µM, stronger effect = lower value.
Experiment [3] can be described thus: SK-BR-3 cell growth inhibitors, pilot screen, 24 h, human (AID 572;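 active means viability at or below 10% of carrier control in both of two separate runs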;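 further: compound exposure lasted between 18 and 24 h rather than exactly 24 h; 100% = carrier-treated control wells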). The settings on record: SK-BR-3 viability, CellTiter-Glo luminescence, at 10 µM, stronger effect = lower value.
The nature of experiment [4]: HUVEC growth inhibition – cell-based, human, primary screen (AID 575;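 active means viability at or below 30% in both replicate assays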;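 further: 100% = median of untreated cell wells with 0.1% DMSO on each plate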). The settings on record: HUVEC proliferation, CellTiter-Glo luminescence, 72 h; at 10 µM; stronger effect = lower value. Summed up: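 Test system: primary human umbilical vein endothelial cells; medium: endothelial basal medium with 2% FBS plus growth supplements; dosing: 10 µM compound only; times: 72 h treatment at 37 °C; signal: CTG luminescence; read-out: % viability relative to median vehicle-well signal on each plate; control set: vehicle and MePR control wells; plate: 384-well, collagen-coated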

The nature of experiment [5]: growth inhibitors of H69AR lung tumor, primary screen, human, duplicate replicates (AID 580;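 active means viability at or under a set limit in both replicates, limit being median viability minus 3 SD, cut at about 48% in these data, passing the limit was not always enough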;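 further: 100% = mean luminescence of untreated wells and 0% = no signal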). Conditions: H69AR lung tumor cells viability, ATP luminescence, 72 h; at 10 µM; stronger effect = lower value.
Experiment [6] can be described thus: reversal of MRP1-mediated doxorubicin resistance, pilot screen, H69AR cells, doxorubicin co-treatment (AID 601). Conditions: CellTiter-Glo, 72 h, at 10 µM; for differential viability (reversal): stronger effect = higher value.
Experiment [7] is described as follows: 384-well plate pilot, post-Golgi transport modulator project, inhibition of yeast transport mutant growth (AID 636; in the data active means inhibition above about 31%). Conditions: absorbance 615 nm, about 18 h, stronger effect = higher value.
The nature of experiment [8]: growth suppression of yeast trafficking mutant, preliminary HTS, modulators of trafficking downstream of Golgi apparatus project, 1536-format plate, OD 615 nm (AID 637; in the data active means inhibition above about 30%). The settings on record: yeast transport mutant growth, absorbance 615 nm, 18 h; stronger effect = higher value.
Setting [9] is: H69AR cells + 2 uM doxorubicin, measured here: viability with 2 uM doxorubicin, stronger effect = lower value.
The mark [10] stands for this setting: H69AR cells, compound alone cytotoxicity.

Active and inactive are the calls of the source.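 How the source made its calls, unless noted: active means viability loss from added drug above about 55%, and viability with drug at most 40%, in both replicates (limit read from the data, passing the limit was not always enough); inconclusive means both conditions met in only one replicate; inactive means neither replicate meets both conditions.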

Sequence of Receptor tyrosine-protein kinase erbB-2 (Homo sapiens) (P04626 whole entry, looked up): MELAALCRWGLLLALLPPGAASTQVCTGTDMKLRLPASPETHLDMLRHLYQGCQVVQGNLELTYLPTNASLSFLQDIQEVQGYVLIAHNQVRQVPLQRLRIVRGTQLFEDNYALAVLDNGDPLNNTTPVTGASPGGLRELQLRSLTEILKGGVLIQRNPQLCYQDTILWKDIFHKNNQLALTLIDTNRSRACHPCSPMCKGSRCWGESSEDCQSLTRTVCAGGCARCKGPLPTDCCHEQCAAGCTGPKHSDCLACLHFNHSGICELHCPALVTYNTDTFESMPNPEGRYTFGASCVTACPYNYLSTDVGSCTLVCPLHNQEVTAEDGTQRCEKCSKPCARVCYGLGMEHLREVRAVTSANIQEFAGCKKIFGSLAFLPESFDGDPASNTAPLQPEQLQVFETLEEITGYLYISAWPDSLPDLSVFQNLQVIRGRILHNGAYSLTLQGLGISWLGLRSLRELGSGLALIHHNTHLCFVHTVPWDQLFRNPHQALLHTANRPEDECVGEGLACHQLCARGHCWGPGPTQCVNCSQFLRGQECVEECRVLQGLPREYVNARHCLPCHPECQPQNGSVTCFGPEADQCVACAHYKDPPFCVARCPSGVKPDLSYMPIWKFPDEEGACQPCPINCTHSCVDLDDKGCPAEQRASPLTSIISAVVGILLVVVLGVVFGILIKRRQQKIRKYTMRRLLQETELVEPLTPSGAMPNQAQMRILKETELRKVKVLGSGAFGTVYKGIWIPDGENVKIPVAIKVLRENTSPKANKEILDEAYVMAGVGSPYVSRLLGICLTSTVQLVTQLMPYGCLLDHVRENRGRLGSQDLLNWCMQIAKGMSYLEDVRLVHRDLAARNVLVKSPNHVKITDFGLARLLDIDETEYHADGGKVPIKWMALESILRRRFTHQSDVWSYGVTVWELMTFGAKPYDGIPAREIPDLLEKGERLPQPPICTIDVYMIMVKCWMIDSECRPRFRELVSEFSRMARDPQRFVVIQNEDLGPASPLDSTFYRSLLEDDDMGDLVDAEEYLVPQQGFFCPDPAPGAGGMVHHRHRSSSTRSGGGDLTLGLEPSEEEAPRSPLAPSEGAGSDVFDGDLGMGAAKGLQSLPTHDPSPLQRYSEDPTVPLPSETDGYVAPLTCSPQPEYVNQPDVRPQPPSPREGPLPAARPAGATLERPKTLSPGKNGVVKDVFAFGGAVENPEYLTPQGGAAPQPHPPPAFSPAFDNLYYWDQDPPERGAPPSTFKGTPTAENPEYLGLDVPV

For the compound `CCCCC(=O)Nc1c(O)c2ccccc2[nH]c1=O`, the viability is 95.5% in experiment [1]; 95.5% (inactive) in experiment [3]; 108% (inactive) in experiment [4]; 98.3% (inactive) in experiment [5]; 101% in experiment [6] (setting [9]); 98.3% in experiment [6] (setting [10]). Also, in experiment [2], the Her2 level was 107% (inactive). For the same compound, the differential viability (reversal) in experiment [6] (H69AR cells + 2 uM doxorubicin) is -2.29% (inactive). Moreover, the figures for the inhibition in experiment [7] and in experiment [8] were -6.93% (inactive) and -8.69% (inactive), respectively.

With `CC(C)(C)c1cc(NS(=O)(=O)c2ccc3c(c2)OCCO3)on1`, the viability in experiment [1] is 131%; in experiment [3], 131% (inactive); in experiment [4], 98.1% (inactive); in experiment [5], 89.6% (inactive); in experiment [6] (setting [9]), 93%; in experiment [6] (setting [10]) it was 89.6%. Moreover, the Her2 level in experiment [2] was 88% (inactive). The differential viability (reversal) in experiment [6] (H69AR cells + 2 uM doxorubicin) was -3.41% (inactive). The figures for the inhibition in experiment [7] and in experiment [8] were -1.3% (inactive) and 5.24% (inactive), respectively.

Consider `CN(C(=O)c1ccncc1)C1CC(C)(C)N(O)C(C)(C)C1`, for which the viability was 124% in experiment [1]; 124% (inactive) in experiment [3]; 87.7% (inactive) in experiment [4]; 92.3% (inactive) in experiment [5]; 94.2% in experiment [6] (setting [9]); 92.3% in experiment [6] (setting [10]). In experiment [2], the Her2 level is 96.5% (inactive). Further, the differential viability (reversal) in experiment [6] (H69AR cells + 2 uM doxorubicin) was -1.93% (inactive). For the same compound, the figures for the inhibition in experiment [7] and in experiment [8] were -7.11% (inactive) and -6.36% (inactive), respectively.

For `CCOC(=O)c1cc(-c2nnc(-c3ccc(Oc4ccccc4)cc3)o2)c(C)nc1C`, the viability in experiment [1] is 85%; in experiment [3] it was 85% (inactive); in experiment [4] it was 80.5% (inactive); in experiment [5], 102% (inactive); in experiment [6] (setting [9]), 85.7%; in experiment [6] (setting [10]) it was 102%. For the same compound, in experiment [2], the Her2 level is 88% (inactive). Also, the differential viability (reversal) in experiment [6] (H69AR cells + 2 uM doxorubicin) was 16.7% (inactive). The inhibition in experiment [7] was -1.6% (inactive); in experiment [8], -0.16% (inactive).

In the case of `CCn1c(SCC(=O)c2ccc(Cl)cc2)nnc1-c1ccoc1C`, the viability in experiment [1] is 118%; in experiment [3], 118% (inactive); in experiment [4], 98.2% (inactive); in experiment [5] it was 93.6% (inactive); in experiment [6] (setting [9]), 89.6%; in experiment [6] (setting [10]), 93.6%. The Her2 level in experiment [2] is 104% (inactive). Also, in experiment [6] (H69AR cells + 2 uM doxorubicin), the differential viability (reversal) was 4% (inactive). The figures for the inhibition in experiment [7] and in experiment [8] were -2.84% (inactive) and -0.98% (inactive), respectively.

Consider `Cc1cc2oc(C(=O)NC3CCS(=O)(=O)C3)c(C)c2cc1C` (stereo not given), for which the viability in experiment [1] is 99.5%; in experiment [3] it was 99.5% (inactive); in experiment [4] it was 97.7% (inactive); in experiment [5], 93.7% (inactive); in experiment [6] (setting [9]) it was 71%; in experiment [6] (setting [10]) it was 93.7%. For the same compound, the Her2 level in experiment [2] is 98% (inactive). Also, the differential viability (reversal) in experiment [6] (H69AR cells + 2 uM doxorubicin) was 22.6% (inactive). In addition, the values for the inhibition in experiment [7] and in experiment [8] were 1.45% (inactive) and 1.48% (inactive), respectively.

In the case of `CNc1ccc(C(O)(C(F)(F)F)C(F)(F)F)cc1C(O)(C(F)(F)F)C(F)(F)F`, the viability in experiment [1] is 98%; in experiment [3], 98% (inactive); in experiment [4], 76.8% (inactive); in experiment [5] it was 80.7% (inactive); in experiment [6] (setting [9]) it was 84%; in experiment [6] (setting [10]), 80.7%. For the same compound, the Her2 level in experiment [2] is 73% (inactive). In experiment [6] (H69AR cells + 2 uM doxorubicin), the differential viability (reversal) was -3.27% (inactive). The figures for the inhibition in experiment [7] and in experiment [8] were -5.33% (inactive) and 5.25% (inactive), respectively.

Consider `COCCn1nnnc1C(c1cc2cc(C)cc(C)c2[nH]c1=O)N1CCN(c2ccccc2F)CC1` (stereo not given), for which the viability in experiment [1] is 102%; in experiment [3], 102% (inactive); in experiment [4], 78.4% (inactive); in experiment [5], 80.9% (inactive); in experiment [6] (setting [9]) it was 86.3%; in experiment [6] (setting [10]), 80.9%. Further, the Her2 level in experiment [2] was 81.5% (inactive). Besides, the differential viability (reversal) in experiment [6] (H69AR cells + 2 uM doxorubicin) was -5.39% (inactive). Moreover, the inhibition is -4% (inactive) in experiment [7] and 1.8% (inactive) in experiment [8].

In the case of `CC(C)(C)c1ccc(O)c(N)c1`, the viability is 86% in experiment [1]; 86% (inactive) in experiment [3]; 106% (inactive) in experiment [4]; 94.2% (inactive) in experiment [5]; 95.1% in experiment [6] (setting [9]); 94.2% in experiment [6] (setting [10]). Moreover, the Her2 level in experiment [2] is 93.5% (inactive). Besides, the differential viability (reversal) in experiment [6] (H69AR cells + 2 uM doxorubicin) is -0.85% (inactive). Moreover, the inhibition in experiment [7] is -5.21% (inactive); in experiment [8], -3.33% (inactive).

As for `Cc1cc(C)n(C(=O)CCCCCC(=O)n2nc(C)cc2C)n1`, the viability in experiment [1] was 116%; in experiment [3] it was 116% (inactive); in experiment [4] it was 105% (inactive); in experiment [5], 105% (inactive); in experiment [6] (setting [9]), 94.5%; in experiment [6] (setting [10]), 105%. Moreover, the Her2 level in experiment [2] was 86.5% (inactive). In addition, the differential viability (reversal) in experiment [6] (H69AR cells + 2 uM doxorubicin) was 10.8% (inactive). Moreover, the inhibition in experiment [7] was -9.32% (inactive); in experiment [8] it was -2.86% (inactive).

Turning to `Cc1ccc(S(=O)(=O)CCC(=O)Nc2ccc3c(c2)OCO3)cc1`, the viability in experiment [1] is 96.5%; in experiment [3], 96.5% (inactive); in experiment [4] it was 92.5% (inactive); in experiment [5], 81.3% (inactive); in experiment [6] (setting [9]) it was 92.1%; in experiment [6] (setting [10]), 81.3%. In experiment [2], the Her2 level is 84.5% (inactive). In experiment [6] (H69AR cells + 2 uM doxorubicin), the differential viability (reversal) was -10.8% (inactive). The inhibition in experiment [7] was 0.95% (inactive); in experiment [8] it was -2.22% (inactive).

In the case of `CC1CCCN(c2ccc(C(=O)NCc3cccs3)cn2)C1` (stereo not given), the viability is 98.5% in experiment [1]; 98.5% (inactive) in experiment [3]; 96.1% (inactive) in experiment [4]; 82.8% (inactive) in experiment [5]; 77.9% in experiment [6] (setting [9]); 82.8% in experiment [6] (setting [10]). Besides, in experiment [2], the Her2 level is 89.5% (inactive). In experiment [6] (H69AR cells + 2 uM doxorubicin), the differential viability (reversal) is 4.85% (inactive). Also, the inhibition in experiment [7] was -0.91% (inactive); in experiment [8], -2.86% (inactive).

Turning to `CC(=O)Nc1ccc(NC(=O)c2cc(C)nn2-c2ccccc2)cc1`, the viability in experiment [1] is 84%; in experiment [3], 84% (inactive); in experiment [4] it was 89.5% (inactive); in experiment [5] it was 108% (inactive); in experiment [6] (setting [9]), 95.5%; in experiment [6] (setting [10]) it was 108%. Moreover, the Her2 level in experiment [2] is 116% (inactive). Moreover, in experiment [6] (H69AR cells + 2 uM doxorubicin), the differential viability (reversal) was 12.7% (inactive). Further, the inhibition is 2.53% (inactive) in experiment [7] and -7.9% (inactive) in experiment [8].

With `COc1ccc(NC(=O)c2oc3ccc(S(=O)(=O)N4CCC5(CC4)OCCO5)cc3c2C)cc1`, the viability in experiment [1] is 87.5%; in experiment [3], 87.5% (inactive); in experiment [4] it was 39.4% (inactive); in experiment [5], 37.5% (active); in experiment [6] (setting [9]) it was 42.8%; in experiment [6] (setting [10]) it was 37.5%. The Her2 level in experiment [2] was 90.5% (inactive). For the same compound, the differential viability (reversal) in experiment [6] (H69AR cells + 2 uM doxorubicin) was -5.32% (inactive). The inhibition was 1.17% (inactive) in experiment [7] and -14.8% (inactive) in experiment [8].

On to `Cc1ccc2[nH]c(=O)c(CN(CCCO)S(=O)(=O)c3c(C)ccc4nsnc34)cc2c1`, for which the viability was 91% in experiment [1]; 91% (inactive) in experiment [3]; 95.1% (inactive) in experiment [4]; 96.8% (inactive) in experiment [5]; 92.8% in experiment [6] (setting [9]); 96.8% in experiment [6] (setting [10]). Moreover, the Her2 level in experiment [2] was 92.5% (inactive). Besides, the differential viability (reversal) in experiment [6] (H69AR cells + 2 uM doxorubicin) is 4.04% (inactive). The inhibition in experiment [7] was -1.18% (inactive); in experiment [8], -4.44% (inactive).

In the case of `Clc1ccc(-c2nnc3sc(-c4ccc(Br)o4)nn23)cc1`, the viability in experiment [1] is 128%; in experiment [3], 128% (inactive); in experiment [4], 86% (inactive); in experiment [5] it was 104% (inactive); in experiment [6] (setting [9]), 93.5%; in experiment [6] (setting [10]), 104%. Moreover, the Her2 level in experiment [2] was 94.5% (inactive). In experiment [6] (H69AR cells + 2 uM doxorubicin), the differential viability (reversal) is 10.5% (inactive). Further, the inhibition is -5.07% (inactive) in experiment [7] and 5.87% (inactive) in experiment [8].
